Screening data deposited in PubChem BioAssay by several laboratories.
HKDC1 inhibitor: blocks human hexokinase HKDC1 activity; Q2TB90; recombinant HKDC1, G6PDH/diaphorase resazurin coupled fluorescence; inhibition, % at 20 µM; 340,000 compounds, 0.16% hits;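 active = inhibition above about 35% when tested at 20 µM, limit read from the data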;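 note: plate controls were DMSO wells with enzyme for no effect and DMSO wells lacking enzyme for full effect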
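System: Recombinant HKDC1 hexokinase | Amount: HKDC1 at 5 µg/mL | Reagent: Glucose with 1 mM ATP | Doses: Single 20 µM dose | Incubation: Reaction time 90 min, room temperature, protected from light | Signal: Coupled resazurin fluorescence, excitation 525 nm, emission 613 nm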
PfM18AAP inh: blocks P. falciparum M18 aspartyl aminopeptidase; recombinant PfM18AAP, H-Glu-NHMec fluorogenic cleavage; inhibition, % at 7.35 µM; 290,000 compounds, 1.2% hits;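 active = inhibition above the campaign mean inhibition over all tested compounds plus 3 SD, cut at about 28% in these data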;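 note: 0% = plate median of test compound wells and 100% = 2 mM ZnCl2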
SUMO HTRF inh: blocks human SUMOylation mediated by UBC9; 290,000 compounds, 0.36% hits; inhibition, % at 35 µM; HTRF SUMOylation assay, SAE1/SAE2 + UBC9, in vitro; P63279; in the data active = inhibition above about 50%, passing the limit was not always enough; inconclusive = no clear call, values can overlap the other calls
Target sequence (P63279 whole entry, looked up): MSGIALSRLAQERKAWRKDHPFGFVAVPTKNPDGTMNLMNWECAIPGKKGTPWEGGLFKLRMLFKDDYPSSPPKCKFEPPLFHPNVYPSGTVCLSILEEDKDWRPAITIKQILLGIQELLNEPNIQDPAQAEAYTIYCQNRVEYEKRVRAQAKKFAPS
APOBEC3A inh: inhibitors of human APOBEC3A DNA deaminase. P31941. recombinant A3A, FAM/TAMRA ssDNA deamination fluorescence. inhibition, % at 20 µM. 330,000 compounds, 0.41% hits. AID 493011;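 active = at least 40% inhibition at 20 µM here, with at most 30% in a related deaminase screen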;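 note: plate controls were A3A with DMSO for no effect and wells lacking A3A enzyme for full effect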
PfGluPho inh: PfG6PD (Plasmodium falciparum) enzyme inhibition | inhibition, % at 20 µM | 350,000 compounds, 0.78% hits | PfGluPho enzyme, NADPH resazurin-diaphorase fluorescence | AID 504690;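 active = inhibition reaching at least a set limit at 20 µM in the primary screen, cut at about 59% in these data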;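 note: 0% = DMSO wells with substrate and 100% = DMSO wells lacking glucose-6-phosphate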
A3G deaminase: APOBEC3G (human) deaminase inhibition | AID 493012 | recombinant A3G, ssDNA deamination FAM/TAMRA fluorescence | 330,000 compounds, 0.28% hits | inhibition, % at 20 µM;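 active = inhibition of at least 40% at 20 µM, with no more than 30% in the related APOBEC3A deaminase screen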;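 note: plate controls were DMSO wells with A3G for no effect and wells lacking A3G enzyme for full effect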
Target sequence (Q9HC16 whole entry, looked up): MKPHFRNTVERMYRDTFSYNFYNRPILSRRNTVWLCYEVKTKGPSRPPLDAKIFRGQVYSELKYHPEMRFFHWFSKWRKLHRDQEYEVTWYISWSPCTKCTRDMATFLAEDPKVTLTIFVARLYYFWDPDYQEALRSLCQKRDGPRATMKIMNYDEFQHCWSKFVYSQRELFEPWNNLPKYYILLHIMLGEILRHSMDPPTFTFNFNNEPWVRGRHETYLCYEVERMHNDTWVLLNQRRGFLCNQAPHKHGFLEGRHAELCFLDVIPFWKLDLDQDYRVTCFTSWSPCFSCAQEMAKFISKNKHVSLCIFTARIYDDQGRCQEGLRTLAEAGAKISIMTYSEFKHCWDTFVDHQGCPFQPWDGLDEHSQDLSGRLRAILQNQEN
* hit, by the source's call; ? = inconclusive; · = no result shown. An excerpt weighted towards active compounds, which were near 2.4% of everything screened.

SMILES | HKDC1 inhibitor | PfM18AAP inh | SUMO HTRF inh | APOBEC3A inh | PfGluPho inh | A3G deaminase
O=C(CSc1nc2[nH]ncc2c(=O)n1-c1ccccc1)N1CCCCCC1 | · | 34* | 2 | 5 | · | -1
N#Cc1c(SCC(=O)Nc2nccs2)sc2c(O)cc(=O)[nH]c12 | 6 | 29* | 11 | 78 | 43 | 65
CCOc1ccc(C2C=C(c3ccccc3)Nc3ncnn32)cc1 (stereo not given) | · | 11 | 52* | -3 | · | -4
CSCC[C@H](NC(=O)Cc1c(C)c2c(cc(C)c3c(C)c(C)oc32)oc1=O)C(=O)O | 1 | -1 | 57* | -3 | -12 | -6
N#CC1(NC(=O)COC(=O)c2cc(O)c3ccccc3c2O)CCCCC1 | 50* | · | · | 0 | 59 | 1
Cn1nccc1NC(=O)Nc1cccc(Cl)c1 | -6 | -1 | 59* | -3 | 12 | -7
OCC[C@@H]1C[C@H](O)[C@@H](O)[C@@]2(Cc3ccccc3CO2)O1 | -4 | -4 | 9 | 0 | -1 | -8
O=C(Nc1cccc(C(F)(F)F)c1)C(Sc1cccc[n+]1[O-])c1ccccc1 (stereo not given) | -19 | -4 | 3 | 2 | -1 | -1
CC(C)=NN/C(N)=N/C(=S)Nc1ccc(C)cc1 | -2 | 29* | 11 | -3 | 0 | -8
CCOC(=O)N1CCN(C(=O)Cn2nc(-c3ccc(Cl)cc3)ccc2=O)CC1 | 1 | -3 | 4 | 6 | -10 | 1
COC(=O)C1=C(C)N(Cc2ccccc2)C(=NCc2ccccc2)N[C@H]1c1ccccc1 | -1 | · | · | 32 | 2 | 4
CCN1CCC2(CC1)N=C(c1ccc(F)cc1)C(=S)N2C(=O)c1ccc(C(C)(C)C)cc1 | 4 | 14 | -3 | 0 | 45 | -5
CC(C)CNC(=S)NNC(=O)CC(C)O (stereo not given) | -1 | 35* | 16 | 3 | -4 | -2
O=C(COc1ccc(/C=N/NS(=O)(=O)c2ccccc2)cc1)Nc1ccc(F)cc1 | -1 | -12 | 2 | -2 | -1 | -1
Cc1ccc2c(c1)cc(CN(C(=O)N1CCOCC1)C1CCCC1)c1nnnn12 | -2 | 2 | 25 | 6 | -30 | 2
CCc1cc(-c2n[nH]c(C)c2-c2nc3ccccc3s2)c(O)cc1OCC(=O)NN | -6 | -7 | -5 | -5 | 20 | -4
Fc1ccc(-c2nc3cnccn3c2NC2CCCC2)cc1 | -6 | -9 | 54* | 2 | 2 | 1
CCOC(=O)C1CCCN(C(=O)Cn2cnc3c2c(=O)n(C)c(=O)n3C)C1 (stereo not given) | -10 | -6 | 18 | 3 | -7 | 4
COC(=O)c1cccc(CN2C(=O)SC(Nc3ccccc3)C2=O)c1 (stereo not given) | -5 | -6 | 2 | -1 | 15 | -4
CCCc1nnc(SCC(=O)Nc2ccc3c(c2)OCCO3)n1CCOC | -8 | -17 | 8 | 1 | -5 | -3
O=C(NC(=S)N1CCN(c2ccc(O)cc2)CC1)c1cccs1 | -1 | 31* | 5 | -1 | 24 | -3
CCOc1ccc(S(=O)(=O)N(CC)CC(=O)N2CCCC2)cc1C | 2 | -3 | 11 | -1 | -20 | -3
CC1CSc2ccccc2NC1=S (stereo not given) | 0 | 3 | 11 | -5 | 31 | -5
CCCC(=O)OCCNc1cc(SCCC(=O)OC)c2nonc2c1[N+](=O)[O-] | 1 | -1 | 74* | 1 | 25 | -1
C=CCn1c(=O)[nH]c2nc3cc(N=CN(C)C)c(C)cc3nc2c1=O | 3 | 4 | 29 | -3 | 10 | -9
SMILES | HKDC1 inhibitor | PfM18AAP inh | SUMO HTRF inh | APOBEC3A inh | PfGluPho inh | A3G deaminase
O=c1cc(N=Nc2ccc(Cl)cc2)[nH]c(=O)[nH]1 | 18 | 70* | 14 | · | 7 | ·
O=C(NN=C1CCN(Cc2ccccc2)CC1)c1cc2ccccc2cc1O | -1 | 2 | 87* | 6 | -12 | 8
CCCc1cc(C(=O)Nc2sc(C)c(C)c2C(=O)OCC)no1 | -4 | 35* | 2 | -2 | 43 | 15
NS(=O)(=O)c1cccc(NC(=O)CSc2nnc(-c3ccccc3)o2)c1 | -1 | · | · | -1 | 0 | -7
COc1ccc(C(=O)NCC(=O)OCC(=O)c2ccc(Cl)cc2)cc1OC | -1 | 3 | -8 | 1 | -5 | -11
Cc1ccc(C2C(C#N)=C(N)SC(N)=C2C#N)cc1 | 13 | 42* | 18 | · | 48 | ·
O=C(O)c1ccc(/C=N/n2c(C3CCCCC3)n[nH]c2=S)cc1 | -4 | 30* | 2 | 17 | 12 | 14
Cc1cc(C)c2nc(NNC(=O)c3ccc(S(=O)(=O)N4CC(C)CC(C)C4)cc3)sc2c1 (stereo not given) | -21 | 29* | -13 | -7 | 6 | -13
CCOc1cc(/C=C2\CN(CC)C/C(=C\c3ccc(O)c(OCC)c3)C2=O)ccc1O | 15 | 29* | -27 | 8 | 12 | 5
Cn1c(=O)c2c(nc(N3CCCCC3)n2CCSc2nc3ccccc3o2)n(C)c1=O | · | 0 | · | · | · | ·
CC1CCc2c(sc(N)c2C(N)=O)C1 (stereo not given) | 1 | 29* | 9 | -7 | 51 | 1
NC(=S)Nc1cc(Cl)cc(Cl)c1 | -6 | -1 | 5 | 0 | 20 | -9
O=C(Nc1ccc(Oc2cccnc2)nc1)c1ccc(C(F)(F)F)cc1 | -2 | 5 | 14 | -2 | 19 | -1
Cc1cnn(-c2nc(-c3ccccc3)cc(-c3ccccc3)n2)c1 | -8 | -4 | -18 | 0 | 23 | -3
CC(NC(=O)OC(C)(C)C)C(=O)Oc1ccc2ccc(=O)oc2c1 (stereo not given) | -2 | 6 | 52* | -1 | 3 | -2
Cc1c(C)c2cc(Cl)c(O)c(CN(C)C)c2oc1=O | -3 | -10 | 44 | -6 | 4 | -4
CC(=O)Nc1ccc(NS(=O)(=O)c2ccccc2)c2ccccc12 | 2 | -8 | -4 | 2 | 0 | 3
Cc1nn(CC(=O)Nc2c(F)cc(F)cc2Br)c(=O)c2cccn12 | 0 | -1 | 8 | 1 | -11 | 4
COc1cccc(C(C#N)N2CCOCC2)c1 (stereo not given) | -3 | 3 | -13 | 1 | -9 | -4
Cc1cc(Br)cc(Cl)c1OCC(=O)N1CCN(C(=O)c2ccco2)CC1 | -7 | · | · | -1 | 6 | -2
CNC(=O)c1c(NC(=O)c2ccc(S(=O)(=O)N3CCCC3)cc2)sc2c1CCN(C(C)C)C2 | · | 32* | -13 | -6 | · | -8
OCCN1CCN(C(=S)NC2CCCC2)CC1 | -10 | -12 | -13 | -4 | -4 | -7
CN1CCN(c2cc(N3CCN(C(=O)c4ccco4)CC3)c3c4c(onc24)-c2ccccc2C3=O)CC1 | 21 | 16 | -11 | 9 | 74* | 0
O=c1oc2c(O)c(O)cc3c(=O)oc4c(O)c(O)cc1c4c23 | 54* | 29* | ? | · | 30 | ·
